Measurements published in ChEMBL document CHEMBL3616423, “Design and synthesis of novel hydroxyanthraquinone nitrogen mustard derivatives as potential anticancer agents via a bioisostere approach” (Eur J Med Chem, 2015).

Assays:
MDA-MB-231 [1] = assay: Cytotoxicity against human MDA-MB-231 cells assessed as cell viability after 5 days by cell viability analyzer; format: functional, cell-based; settings: MDA-MB-231, 120 h
How it was run: (§1)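 Cells were grown in DMEM with 10% FBS, 4 mM glutamine, 1 mM sodium pyruvate, penicillin/streptomycin and amphotericin at 37 °C under 5% CO2, then seeded at 20,000 per well. They were exposed to five doses from 0.01 to 10 μM for 5 days, with DMSO vehicle as control. Viable cells were counted, and % viability was calculated as treated/vehicle. IC50 was taken from dose-response curves over three independent experiments.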

HeLa [2] = assay: Cytotoxicity against human HeLa cells assessed as cell viability after 5 days by cell viability analyzer; format: functional, cell-based; settings: 120 h; how it was run: as §1
MCF10 = assay: Cytotoxicity against human MCF10 cells at 1 to 10 uM; format: cell-based; settings: mcf10, 10 µM
MDA-MB-231 [3] = assay: Ratio of chlorambucil IC50 to compound IC50 for human MDA-MB-231 cells assessed as cell viability after 5 days by cell viability analyzer; format: functional
How it was run: (§2)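 Cells grown in DMEM with 10% FBS, 4 mM glutamine, 1 mM sodium pyruvate, penicillin/streptomycin and amphotericin at 37 °C under 5% CO2. They were seeded at 20,000 per well and exposed to test agents or chlorambucil at 5 doses (0.01–10 μM) for 5 days, with DMSO as vehicle. Viable cells were counted by analyzer and expressed as % of vehicle. IC50s for both agents came from dose-response curves over three independent experiments.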

MCF7 = assay: Ratio of chlorambucil IC50 to compound IC50 for human MCF7 cells assessed as cell viability after 5 days by cell viability analyzer; format: functional; how it was run: as §2
HeLa [4] = assay: Ratio of chlorambucil IC50 to compound IC50 for human HeLa cells assessed as cell viability after 5 days by cell viability analyzer; format: functional; how it was run: as §2

| Structure (SMILES) | IC50 (MDA-MB-231 [1]) | IC50 (HeLa [2]) | Activity (MCF10) | Ratio IC50 (MDA-MB-231 [3]) | Ratio IC50 (MCF7) | Ratio IC50 (HeLa [4]) |
| --- | --- | --- | --- | --- | --- | --- |
| CC(c1cc(O)c2c(c1O)C(=O)c1ccccc1C2=O)N(CCCl)CCCl (stereo not given) | 1 µM | 0.154 µM |  |  |  |  |
| O=C1c2ccccc2C(=O)c2c(O)c(CN(CCCl)CCCl)cc(O)c21 | 0.211 µM | 0.139 µM |  |  |  |  |
| CCC(c1cc(O)c2c(c1O)C(=O)c1ccccc1C2=O)N(CCCl)CCCl (stereo not given) | 0.0845 µM | 0.105 µM |  |  |  |  |
| CCCC(c1cc(O)c2c(c1O)C(=O)c1ccccc1C2=O)N(CCCl)CCCl (stereo not given) | 0.0619 µM | 0.152 µM |  |  |  |  |
| CC(C)C(c1cc(O)c2c(c1O)C(=O)c1ccccc1C2=O)N(CCCl)CCCl (stereo not given) | 0.0776 µM | 0.217 µM | Toxic |  |  |  |
| CC(C)CC(c1cc(O)c2c(c1O)C(=O)c1ccccc1C2=O)N(CCCl)CCCl (stereo not given) | 0.0146 µM | 0.392 µM |  |  |  |  |
| O=C1c2ccccc2C(=O)c2c(O)c(C(Cc3ccccc3)N(CCCl)CCCl)cc(O)c21 (stereo not given) | 0.0511 µM | 0.665 µM |  |  |  |  |
| O=C1c2ccccc2C(=O)c2c(O)c(C(c3ccccc3)N(CCCl)CCCl)cc(O)c21 (stereo not given) | 0.137 µM | 0.339 µM | Toxic |  |  |  |
| O=C1c2ccccc2C(=O)c2c(O)c(C(c3ccccc3F)N(CCCl)CCCl)cc(O)c21 (stereo not given) | 0.00059 µM | 0.615 µM | Toxic | 900 |  |  |
| O=C1c2ccccc2C(=O)c2c(O)c(C(c3cccc(F)c3)N(CCCl)CCCl)cc(O)c21 (stereo not given) | 0.0596 µM | 0.166 µM | Toxic |  |  |  |
| O=C1c2ccccc2C(=O)c2c(O)c(C(c3ccc(F)cc3)N(CCCl)CCCl)cc(O)c21 (stereo not given) | 0.0807 µM | 0.249 µM | Toxic |  | 100 |  |
| O=C1c2ccccc2C(=O)c2c(O)c(C(c3ccc(Cl)cc3)N(CCCl)CCCl)cc(O)c21 (stereo not given) | 0.048 µM | 0.185 µM |  |  |  |  |
| O=C1c2ccccc2C(=O)c2c(O)c(C(c3ccc(Br)cc3)N(CCCl)CCCl)cc(O)c21 (stereo not given) | 0.299 µM | 0.262 µM |  |  |  |  |
| COc1ccccc1C(c1cc(O)c2c(c1O)C(=O)c1ccccc1C2=O)N(CCCl)CCCl (stereo not given) | 0.00213 µM | 0.21 µM | Toxic |  |  |  |
| COc1cccc(C(c2cc(O)c3c(c2O)C(=O)c2ccccc2C3=O)N(CCCl)CCCl)c1 (stereo not given) | 0.0912 µM | 0.21 µM | Toxic |  |  |  |
| COc1ccc(C(c2cc(O)c3c(c2O)C(=O)c2ccccc2C3=O)N(CCCl)CCCl)cc1 (stereo not given) | 0.0129 µM | 0.457 µM | Toxic |  |  |  |
| Cc1ccc(C(c2cc(O)c3c(c2O)C(=O)c2ccccc2C3=O)N(CCCl)CCCl)cc1 (stereo not given) | 0.0225 µM | 0.0938 µM |  |  |  | 10 |
| Cc1ccc(C(c2cc(O)c3c(c2O)C(=O)c2ccccc2C3=O)N(CCCl)CCCl)cc1C (stereo not given) | 0.389 µM | 0.234 µM | Toxic |  |  |  |
| O=C1c2cccc(O)c2C(=O)c2c1ccc(C(c1ccccc1)N(CCCl)CCCl)c2O (stereo not given) | 0.316 µM | 0.308 µM |  |  |  |  |
| COc1cc(C(c2ccccc2)N(CCCl)CCCl)c(O)c2c1C(=O)c1ccccc1C2=O (stereo not given) | 0.278 µM | 0.48 µM | Toxic |  |  |  |
| O=C(O)CCCc1ccc(N(CCCl)CCCl)cc1 [CHLORAMBUCIL] | 0.52 µM | 0.943 µM |  |  |  |  |
